From ChEMBL document CHEMBL1765014, “Non-peptide NK1 receptor ligands based on the 4-phenylpyridine moiety” (Bioorg Med Chem, 2011) come the findings set out here.

One assay deals with Substance-P receptor (Homo sapiens, UniProt P25103). The assay is described as follows: Displacement of [125I]BH-SP from human recombinant NK1 receptor expressed in CHO cells after 90 mins. Type of assay: cell-based. On the technique in general: Displacement assays read how much labelled ligand stays bound in the presence of the test substance.
Sequence of Substance-P receptor (P25103 whole entry): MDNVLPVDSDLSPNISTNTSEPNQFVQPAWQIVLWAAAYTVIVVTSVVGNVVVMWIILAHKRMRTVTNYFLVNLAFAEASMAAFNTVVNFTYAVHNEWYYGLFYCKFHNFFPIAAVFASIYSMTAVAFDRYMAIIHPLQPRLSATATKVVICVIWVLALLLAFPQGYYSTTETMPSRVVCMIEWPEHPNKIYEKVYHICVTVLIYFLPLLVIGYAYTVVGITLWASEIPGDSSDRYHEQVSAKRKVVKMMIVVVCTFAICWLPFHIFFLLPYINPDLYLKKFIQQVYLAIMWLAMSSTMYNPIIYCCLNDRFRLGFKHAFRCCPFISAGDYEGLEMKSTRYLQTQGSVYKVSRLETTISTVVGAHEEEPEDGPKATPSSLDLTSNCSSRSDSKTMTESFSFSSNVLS
The subject of assay [1] is CVEC. The assay is described as follows: Antiangiogenic activity in bovine CVEC cell assessed as cell proliferation at 100 nM to 1 uM after 48 hrs by microscopic analysis. Type of assay: functional, cell-based. The note with it: Bos taurus. A digest of the protocol: (§1)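 Subconfluent, synchronized bovine CVEC were stimulated with 10 nM Sar9-SP-sulfone, with or without test compound, for 48 h. Fixed and stained cells were counted microscopically as total cell number per well. Results are expressed as % inhibition of agonist-induced proliferation. Data are means ± SEM of three experiments; Student's t test.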

Assay [2] has as its system CVEC. The assay is described as follows: Antiangiogenic activity in bovine CVEC cell assessed as cell migration at 100 nM to 1 uM after 4 hrs by microscopic analysis. Type of assay: functional, cell-based. The note with it: Bos taurus. In outline: (§2)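 Bovine post-capillary venular endothelial cells (CVEC), cultured as previously described. Cells migrated toward 10 nM Sar9-SP-sulfone with or without test compound in a Neuroprobe microchemotaxis chamber and were evaluated after 4 h. Results are expressed as % inhibition of Sar9-SP-sulfone-induced activity. Data are means ± SEM of three experiments; Student's t test.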

Assay [3] can be described thus: Antiangiogenic activity in bovine CVEC cell assessed as inhibition of Sar9-SP-sulfone-induced cell migration at 100 nM after 4 hrs by microscopic analysis. The note with it: Bos taurus. Type of assay: functional. A digest of the protocol:
as §2

A short description of assay [4]: Antiangiogenic activity in bovine CVEC cell assessed as inhibition of Sar9-SP-sulfone-induced proliferation at 1 uM after 48 hrs by microscopic analysis. Type of assay: functional. The conditions noted are these: Bos taurus. In outline: as §1
The nature of assay [5]: Antiangiogenic activity in bovine CVEC cell assessed as inhibition of Sar9-SP-sulfone-induced proliferation at 100 nM after 48 hrs by microscopic analysis. The note with it: Bos taurus. Type of assay: functional. A digest of the protocol: as §1
The nature of assay [6]: Antiangiogenic activity in bovine CVEC cell assessed as inhibition of Sar9-SP-sulfone-induced cell migration at 1 uM after 4 hrs by microscopic analysis. The note with it: Bos taurus. Type of assay: functional. A digest of the protocol:
as §2

Assay [7] is described as follows: Antiangiogenic activity in bovine CVEC cell assessed as inhibition of Sar9-SP-sulfone-induced cell migration after 4 hrs by microscopic analysis. Type of assay: functional, cell-based. The note with it: Bos taurus. In outline: as §2
Assay [8] in a line: Antiangiogenic activity in bovine CVEC cell assessed as inhibition of Sar9-SP-sulfone-induced proliferation after 48 hrs by microscopic analysis. Type of assay: functional, cell-based. The conditions noted are these: Bos taurus. A digest of the protocol:
as §1

Activity calls are given as the source filed them. The rule behind the calls is not given here. A value given as a limit tells only on which side of the number the result lay.

The IC50 is the concentration that gives 50% inhibition. As for `Cc1nc2ccccc2c(-c2ccccc2)c1C(=O)NCc1cc(C(F)(F)F)cc(C(F)(F)F)c1`, the half-maximal inhibitory concentration (IC50) on Substance-P receptor was found to be 257 nM.

For `Cc1c(C(=O)NCc2cc(C(F)(F)F)cc(C(F)(F)F)c2)c(-c2ccccc2)cc2nncn12`, the IC50 on Substance-P receptor was determined as 698 nM.

Take `Cc1c(C(=O)N(C)Cc2cc(C(F)(F)F)cc(C(F)(F)F)c2)c(-c2ccccc2)cc2nncn12`: the IC50 on Substance-P receptor came to 53 nM.

For orientation: inhibition means the share of the control response that was lost under treatment. As for `Cc1nc(N2CCN(C)CC2)cc(-c2ccccc2)c1C(=O)N(C)Cc1cc(C(F)(F)F)cc(C(F)(F)F)c1`, the outcome with CVEC [1] and in the assay on CVEC [2] was inactive. Further, the inhibition at 0.1 µM in assay [3] amounted to 100%; in assay [5], 7.6%. Moreover, the inhibition at 1 µM amounted to 79.7% in [4] and 99% in assay [6]. Besides, on Substance-P receptor, the IC50 worked out at 4.8 nM.

On to `Cc1c(C(=O)N(C)Cc2cc(C(F)(F)F)cc(C(F)(F)F)c2)c(-c2ccccc2)cc[n+]1[O-]`, for which the IC50 at Substance-P receptor is 32 nM.

On to `O=C(NCc1cc(C(F)(F)F)cc(C(F)(F)F)c1)c1cnc2ccccc2c1-c1ccccc1`, for which, on Substance-P receptor, the IC50 came out at 208 nM.

On to `Cc1c(C(=O)NCc2cc(C(F)(F)F)cc(C(F)(F)F)c2)c(-c2ccccc2)cc2nnnn12`, for which the IC50 on Substance-P receptor was found to be 279 nM.

On to `Cc1c(C(=O)N(C)Cc2cc(C(F)(F)F)cc(C(F)(F)F)c2)c(-c2ccccc2)cc2nnnn12`, for which the IC50 on Substance-P receptor was 57 nM.

On to `Cc1nc2ccccc2c(-c2ccccc2)c1C(=O)N(C)Cc1cc(C(F)(F)F)cc(C(F)(F)F)c1`, for which the IC50 on Substance-P receptor was 19 nM.

For `CN(Cc1cc(C(F)(F)F)cc(C(F)(F)F)c1)C(=O)c1c(-c2ccccc2)ccnc1CCl`, the concentration for half-maximal inhibition (IC50) on Substance-P receptor was determined as 52 nM.

With `Cc1nccc(-c2ccccc2)c1C(=O)NCc1cc(C(F)(F)F)cc(C(F)(F)F)c1`, at Substance-P receptor, the IC50 was determined as 653 nM.

In the case of `CN(Cc1cc(C(F)(F)F)cc(C(F)(F)F)c1)C(=O)c1cnc2ccccc2c1-c1ccccc1`, the half-maximal inhibitory concentration (IC50) on Substance-P receptor came out at 92 nM.

As to `Cc1nc(Cl)cc(-c2ccccc2)c1C(=O)NCc1cc(C(F)(F)F)cc(C(F)(F)F)c1`, the IC50 at Substance-P receptor came out at 270 nM.

For the molecule `O=C(NCc1cc(C(F)(F)F)cc(C(F)(F)F)c1)c1c(-c2ccccc2)ccnc1CCl`, the IC50 at Substance-P receptor stood at 235 nM.

As for `COc1ccccc1CNC(=O)c1c(-c2ccccc2)ccnc1C`, the IC50 in assay [7] and in [8] was > 1000 nM in each case. The inhibition at 0.1 µM in assay [3] and in [5] was 0% each time. The inhibition at 1 µM came out at 11% in assay [4] and 9% in assay [6].

Consider `Cc1nc(N2CCN(C)CC2)cc(-c2ccccc2)c1C(=O)NCc1cc(C(F)(F)F)cc(C(F)(F)F)c1`, for which the outcome in the assay on CVEC [1] and in the assay on CVEC [2] was inactive. In addition, the inhibition at 0.1 µM worked out at 100% in [3] and 33.5% in assay [5]. Further, the inhibition at 1 µM in assay [4] came to 76.3%; in [6] it was 100%. The concentration for half-maximal inhibition (IC50) on Substance-P receptor is 53 nM.

Turning to `Cc1cc(-c2ccccc2)c(C(=O)N(C)Cc2cc(C(F)(F)F)cc(C(F)(F)F)c2)c(C)n1`, the IC50 on Substance-P receptor is 41 nM.

Take `O=C(NCc1cc(C(F)(F)F)cc(C(F)(F)F)c1)c1c(CO)nc2ccccc2c1-c1ccccc1`: on Substance-P receptor, the IC50 amounted to 227 nM.

For the molecule `Cc1c(C(=O)NCc2cc(C(F)(F)F)cc(C(F)(F)F)c2)c(-c2ccccc2)cc[n+]1[O-]`, the IC50 on Substance-P receptor was 342 nM.

As to `Cc1cc(-c2ccccc2)c(C(=O)NCc2cc(C(F)(F)F)cc(C(F)(F)F)c2)c(C)n1`, on Substance-P receptor, the IC50 was 434 nM.

`CN(Cc1cc(C(F)(F)F)cc(C(F)(F)F)c1)C(=O)c1c(CO)nc2ccccc2c1-c1ccccc1`: the 50% inhibitory concentration (IC50) on Substance-P receptor was 42 nM.

For the molecule `Cc1nccc(-c2ccccc2)c1C(=O)N(C)Cc1cc(C(F)(F)F)cc(C(F)(F)F)c1`, the half-maximal inhibitory concentration (IC50) at Substance-P receptor was found to be 98 nM.

With `Cc1nc(Cl)cc(-c2ccccc2)c1C(=O)N(C)Cc1cc(C(F)(F)F)cc(C(F)(F)F)c1`, the concentration for half-maximal inhibition (IC50) at Substance-P receptor was 91 nM.
